# NTR1 ag: activates human neurotensin receptor 1. P30989. NTR1-U2OS beta-arrestin-GFP spot imaging, agonist mode. activation, % at 20 µM. 330,000 tested, 0.17% active;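 active = activation at or above 40% of the spot to cytoplasm intensity ratio, with at least 20 cells analyzed; inconclusive = wells under 20 cells, flagged as cytotoxic or low count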;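 also: 0% = DMSO without peptide and 100% = 100 nM NTR1 peptide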
# Target sequence (P30989 whole entry, looked up): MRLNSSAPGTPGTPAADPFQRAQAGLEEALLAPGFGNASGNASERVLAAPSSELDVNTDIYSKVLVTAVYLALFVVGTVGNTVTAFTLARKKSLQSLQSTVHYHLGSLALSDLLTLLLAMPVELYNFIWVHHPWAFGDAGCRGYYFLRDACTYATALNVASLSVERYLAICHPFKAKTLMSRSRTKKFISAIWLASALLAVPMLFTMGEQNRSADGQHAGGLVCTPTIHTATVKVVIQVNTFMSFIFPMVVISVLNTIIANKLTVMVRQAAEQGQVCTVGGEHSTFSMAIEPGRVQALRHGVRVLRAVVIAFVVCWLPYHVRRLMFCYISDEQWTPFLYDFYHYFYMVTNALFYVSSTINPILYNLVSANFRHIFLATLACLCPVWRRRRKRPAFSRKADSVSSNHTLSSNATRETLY
# MC4R antag cAMP: human MC4R antagonism in cAMP assay; MC4R-expressing cells, MTII-stimulated cAMP, LANCE TR-FRET; inhibition, % at 6.5 µM; 360,000 tested, 0.48% active; AID 540295;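 active = inhibition above its plate's cutoff, the mean of tested wells on that plate plus 3 SD, cut at about 29% in these data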;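 also: 0% = Melanotan II alone and 100% = Melanotan II plus saturating MCL0020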
#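 Assay system: human MC4R-expressing U2OS cells; reagent: Melanotan II stimulation of cells; dosing: 6.5 µM single dose; timing: compound 30 min, challenge 1 h, detection 1 h; signal: TR-FRET cAMP assay; replicates: one well per compound, no replicates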
# AI-2 QS modul: modulates the Vibrio harveyi AI-2 quorum sensing system; Vibrio harveyi JMH597 AI-2 luminescence/OD600 ratio, 9 h; hits give low values; strain lacks LuxN and CqsS sensors; 0 = neutral-control median; activity change, % at 7.5 µM; 300,000 tested, 0.4% active; in the data active = activity change below about -75%, passing the limit was not always enough; inconclusive = no clear call, values can overlap the other calls;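 also: luminescence divided by OD600 gain over 9 h not by final OD600 alone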
# MC4R barr agon: human MC4R agonism via beta-arrestin | U2OS MC4R beta-arrestin complementation, luminescence; percent of melanotan II response, DMSO zero | activation, % at 8.9 µM | 360,000 tested, 0.98% active;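 active = activation above a per-plate cutoff, the mean activation of sample wells on that plate plus 3 SD, cut at about 8% in these data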
# JMH597 growth rt: retest: blocks Vibrio harveyi JMH597 growth. shares compounds with AI-2 QS modul. OD600 absorbance, 9 h; lacks LuxN and CqsS sensors. growth inhibition, % at 7.5 µM. 750 tested, 1% active. AID 2726;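 active = every replicate shows growth inhibition above 50%; inconclusive = at least half, but not all, replicates pass that cutoff; inactive = fewer than half of replicates pass it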
# BB721 const-QS lum: retest counter-screen: luminescence loss in constitutive-on quorum sensing strain BB721; 750 tested, 95% active; AID 2727; Vibrio harveyi BB721 luminescence, 9 h; inhibition, % at 7.5 µM; shares compounds with AI-2 QS modul;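 active = inhibition above about 80% in every replicate, not just on average, limit read from the data; inconclusive = at least half of replicates past the limit, but not all; inactive = fewer than half of replicates past the limit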
# BB721 growth rt: retest Vibrio harveyi BB721 growth inhibition | growth inhibition, % at 7.5 µM | OD600 absorbance, 9 h | 750 tested, 3% active | shares compounds with AI-2 QS modul;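 active = every replicate shows growth inhibition above 50%; inconclusive = at least half but not all replicates above 50% inhibition; inactive = under half of replicates above 50% inhibition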
# JMH597 AI-2 mod: Vibrio harveyi AI-2 signaling luminescence modulation – JMH597 strain, confirmation; inhibition, % at 7.5 µM; Vibrio harveyi JMH597 AI-2 quorum sensing luminescence, 9 h; luxN and CqsS knockout, AI-2 only; shares compounds with AI-2 QS modul; 750 tested, 97% active;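 active = every replicate shows more than 75% inhibition of signal versus neutral control wells; inconclusive = half to three quarters of replicates exceed 75% inhibition; inactive = fewer than half of replicates exceed 75% inhibition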
# * hit, by the source's call; ? = inconclusive; . = no result shown. Shown are actives, neighbours in structure and some others; about 1.8% of the full set was active somewhere.
SMILES,NTR1 ag,MC4R antag cAMP,AI-2 QS modul,MC4R barr agon,JMH597 growth rt,BB721 const-QS lum,BB721 growth rt,JMH597 AI-2 mod
CN(C(=O)COC(=O)c1cnc(Cl)c(Cl)c1)C1CCS(=O)(=O)C1 (stereo not given),2,11,3,-1,.,.,.,.
Cc1ccc(NC(=O)CN2C(=O)NC(C)(c3ccc(Cl)cc3)C2=O)cc1 (stereo not given),10,-1,-88*,-1,0,89*,9,94*
CCOc1cccc2c1OC1(C)CC2NC(=O)N1c1cccc(C(=O)NCc2ccccn2)c1 (stereo not given),0,18,-95*,-1,6,-6,0,6
Cc1cccc(-n2nnc(C(=O)N3CCc4ccccc4C3)c2N)c1,-2,1,-82*,0,39,92*,?,95*
O=C(Nn1cnc2ccccc2c1=O)c1ccccc1Cl,0,7,-4,0,.,.,.,.
C(=N\NCc1ccccc1)/c1ccc2ncccc2c1,2,7,-95*,0,0,98*,-7,99*
CCOc1ccccc1C(=O)NC(C)CCc1ccccc1 (stereo not given),1,4,22,2,.,.,.,.
Cc1ccc(NC(=O)c2ccc(OC(=O)c3ccco3)cc2)cc1,0,0,21,-2,.,.,.,.
CCOC(=O)c1ccc(NC(=O)CSc2nc3ncccc3[nH]2)cc1,0,-2,-91*,-3,31,97*,40,97*
CC1(C)C[C@H]2C3=CCC4[C@@]5(C)CC[C@H](O[C@@H]6O[C@H](C(=O)O)[C@@H](O)[C@H](O)[C@H]6O)[C@@](C)(CO)C5CC[C@@]4(C)[C@]3(C)C[C@H](O)[C@@]2(CO)[C@@H](O)[C@@H]1O (stereo not given in full),0,19,.,0,.,.,.,.
O=C(/C=C/c1ccc(Br)o1)NCc1ccccc1,-1,2,-90*,-2,13,97*,19,97*
CC(C)c1ccc(NC(=O)CNS(=O)(=O)c2ccc(F)cc2)cc1,1,10,-77*,1,10,89*,6,93*
O=C(/C=C/c1ccccc1)Nn1cnc2ccccc2c1=O,-2,12,-88*,-4,19,98*,-1,99*
CCc1ccc(O)c(-c2cc(C(=O)Nc3cccnc3)[nH]n2)c1,1,-7,-94*,0,-13,97*,3,97*
O=C(NC(=S)NNC(=O)c1cccs1)c1ccco1,-1,5,-4,-1,.,.,.,.
N#Cc1nc(-c2cccs2)oc1NCc1ccc(Cl)cc1,3,-3,-87*,1,93*,92*,102*,96*
Cc1c(C(=O)NCc2c(F)cc(F)cc2F)oc2ccc(S(=O)(=O)N3CCOCC3)cc12,0,10,-2,0,.,.,.,.
CS(=O)(=O)N1CCC(C(=O)Nc2cccc(C(F)(F)F)c2)CC1,0,-5,27,-2,.,.,.,.
COCCn1c(=NC(=O)CCS(=O)(=O)c2ccccc2)sc2cc(C)ccc21,1,-2,12,-4,.,.,.,.
O=C1/C(=C/c2ccc([N+](=O)[O-])cc2)C=C(c2ccccc2)N1c1ccccc1,2,-3,10,1,.,.,.,.
CCCCc1ccc(NC(=O)CSc2nc3ncccc3[nH]2)cc1,2,-4,-88*,3,3,93*,7,96*
CC(C)c1ccc(NC(=O)COc2nncc3ccccc23)cc1,-1,2,-96*,1,47,99*,?,100*
Cc1ccccc1-n1ccnc1SCC(=O)NC1CCCC1,-2,6,14,1,.,.,.,.
COC(=O)c1ccc(C2C(Oc3ccc(OC)cc3)C(=O)N2CCc2ccc(OC)c(OC)c2)cc1 (stereo not given),4,1,-1,6,.,.,.,.
O=C(Nc1cnn(Cc2ccc(Cl)cc2)c1)c1cccs1,-1,5,-89*,-1,26,96*,-9,97*
SMILES,NTR1 ag,MC4R antag cAMP,AI-2 QS modul,MC4R barr agon,JMH597 growth rt,BB721 const-QS lum,BB721 growth rt,JMH597 AI-2 mod
COc1ccc(-c2ccc(-c3nnn(CC(=O)N4CCOCC4)n3)cc2)cc1,0,0,15,2,.,.,.,.
O=C(CN(C(=O)c1csnn1)c1cccc2ccccc12)NCc1ccc(F)cc1,0,13,15,-2,.,.,.,.
Cc1ccc(CNc2oc(-c3cccs3)nc2C#N)cc1,2,4,-94*,4,30,97*,?,98*
C(=C\c1ccccc1)/CSc1nnc(-c2cccnc2)o1,-1,5,-89*,-1,19,95*,-1,98*
CC(C)Oc1ccc(NC(=O)C2CCCNC2=O)cc1 (stereo not given),0,19,?,2,-7,89*,-3,93*
CC(C)CNC(=S)N1CCC(Cc2ccccc2)CC1,0,10,16,-1,.,.,.,.
CCc1ccc(NC(=O)COc2ccc(Br)cn2)cc1,-1,1,-84*,-1,-16,95*,1,96*
Cc1ccc(S(=O)(=O)N(C)CCCC(=O)N2CCCCC2)cc1,0,3,30,0,.,.,.,.
O=C(NCCc1ccccc1)c1ccc(-c2cccnc2)c2ccoc12,.,-3,.,-1,.,.,.,.
Cc1ccc(CNC(=O)/C=C/c2ccc(Br)o2)cc1,0,3,-94*,0,23,99*,?,99*
O=C(CNC(=O)c1cccs1)OCc1ccc(Br)cc1,0,6,?,-3,30,91*,-2,92*
O=C(COc1cccc(C(F)(F)F)c1)Nc1ccc2[nH]ncc2c1,1,18,-79*,0,11,87*,2,91*
CCOc1ccc(C2CC(c3ccc(CC)cc3)n3nc(N)nc3N2)cc1 (stereo not given),6,1,20,4,.,.,.,.
CCC1(c2ccccc2)NC(=O)N(CC(=O)Nc2ccc3c(c2)OCO3)C1=O (stereo not given),1,7,-93*,-2,28,96*,30,97*
CC1(c2ccc3c(c2)OCO3)NC(=O)N(CC(=O)Nc2ccc(N3CCOCC3)cc2)C1=O (stereo not given),0,0,-88*,-1,0,88*,-6,94*
CCOC(=O)/C(=N\Nc1ccccc1Cl)N1CCN(C)CC1,-2,-4,21,-2,.,.,.,.
CCOc1ccc(C(=O)NC(=S)Nc2ccc(NC(=O)CC)cc2)cc1[N+](=O)[O-],0,20,2,-1,.,.,.,.
Cc1cccc(NC(=O)c2sc3nc(-c4ccccc4)cn3c2C)n1,5,4,39,0,.,.,.,.
CC(C)(C)CCN1CCC(CN2CCNC(=O)C2=O)CC1,.,10,.,-1,.,.,.,.
Cc1ccc(-c2ccc(/C=N/NC(N)=S)o2)cc1,9,3,-87*,-2,24,90*,?,92*
O=C(CN1C(=O)NC2(CCOc3ccccc32)C1=O)Nc1cccc(Cl)c1 (stereo not given),0,-7,-93*,-1,-5,96*,-8,98*
CCCOc1ccc(/C=N/NC(=O)CN(c2ccc(OCC)cc2)S(C)(=O)=O)cc1,2,1,14,3,.,.,.,.

# Assay outcomes from PubChem BioAssay.
